Measured values as given in ChEMBL document CHEMBL1122389, “Synthesis and substituent effects on antibacterial activity, alkaline hydrolysis rates, and infrared absorption frequencies of some cephem analogues related to latamoxef (moxalactam)” (J Med Chem, 1983).

Experiments:
[1] = V max(amide I) measured in dimethyl sulfoxide; assay type: ADME
How it was run: (§1)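 IR stretching frequencies measured in dimethyl sulfoxide solution. Frequencies are calibrated against the rotational bands of the vapor.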

[2] = Pseudo-first order rate of beta-lactam cleavage at pH 9.2 and 35 degrees C; assay type: ADME
How it was run: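 Alkaline hydrolysis at pH 9.2 and 35.0 °C, followed as loss of absorbance near 260 nm. This is a slightly lower pH than a pH 9.94 carbonate buffer (NaHCO3 + Na2CO3 + NaCl, μ = 0.5). Pseudo-first-order k is obtained by least squares over the linear regions at 95% confidence.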

Escherichia coli [3] = test: Minimum inhibitory concentration (MIC) against Escherichia coli NIHJ JC-2 in gradient plate method; assay type: functional
How it was run: (§2)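 Gradient plate technique. Compound is incorporated into a tilted bottom agar layer, then overlaid horizontally with compound-free agar. A 10^6 cells/mL suspension is streaked across the gradient and incubated at 37 °C for 18–20 h. MIC is calculated from the growth distance along the streak and the original bottom-layer concentration.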

Klebsiella pneumoniae [4] = test: Minimum inhibitory concentration (MIC) against Klebsiella pneumoniae SRL-1 in gradient plate method; assay type: functional; how it was run: as §2
[5] = V max(beta-lactam) measured in dimethyl sulfoxide; assay type: ADME; how it was run: as §1
Escherichia coli [6] = test: Minimum inhibitory concentration (MIC) against Escherichia coli NIHJ JC-2 in agar dilution method; assay type: functional
How it was run: (§3)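 Agar dilution on sensitivity test agar. Overnight tryptose broth culture diluted in the same broth to about 10^6 cells/mL and inoculated onto agar containing serial twofold dilutions of antibiotic. Incubated at 37 °C for 18–20 h. MIC taken as the lowest concentration inhibiting visible growth.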

Klebsiella pneumoniae [7] = test: Minimum inhibitory concentration (MIC) against Klebsiella pneumoniae SRL-1 iin agar dilution method; assay type: functional; how it was run: as §3
Klebsiella pneumoniae [8] = test: Minimum inhibitory concentration (MIC) against Klebsiella pneumoniae SRL-1 in agar dilution method; assay type: functional; how it was run: as §3

SMILES	Vmax [1] [cm⁻¹]	k [2] [h⁻¹]	MIC (Escherichia coli [3]) [µg/mL]	MIC (Klebsiella pneumoniae [4]) [µg/mL]	Vmax [5] [cm⁻¹]	MIC (Escherichia coli [6]) [µg/mL]	MIC (Klebsiella pneumoniae [7]) [µg/mL]	MIC (Klebsiella pneumoniae [8]) [µg/mL]
Cn1nnnc1SCC1=C(C(=O)[O-])N2C(=O)[C@@H](NC(=O)Cc3ccc(O)cc3)C2SC1.[Na+] (some centres undefined)	1676.3	0.0227	1.2	1.4	1773.1			
CO[C@@]1(NC(=O)Cc2ccc(O)cc2)C(=O)N2C(C(=O)[O-])=C(CSc3nnnn3C)COC21.[Na+] (some centres undefined)	1694.9	0.228	0.08	0.1	1772.9			
CO[C@@]1(NC(=O)C(C(=O)[O-])c2ccc(O)cc2)C(=O)N2C(C(=O)[O-])=C(CSc3nnnn3C)COC21.[Na+].[Na+] (some centres undefined)	1686.6	0.178	0.09	0.06	1771.8	0.1	0.1	
Cn1nnnc1SCC1=C(C(=O)[O-])N2C(=O)[C@@H](NC(=O)C(C(=O)[O-])c3ccc(O)cc3)C2OC1.[Na+].[Na+] (some centres undefined)	1665.4	0.127	0.29	0.3	1779.2			
Cn1nnnc1SCC1=C(C(=O)[O-])N2C(=O)[C@@](C)(NC(=O)C(C(=O)[O-])c3ccc(O)cc3)C2OC1.[Na+].[Na+] (some centres undefined)	1668.2	0.0148			1774.5	12.5		12.5
Cn1nnnc1SCC1=C(C(=O)[O-])N2C(=O)[C@@H](NC(=O)C(C(=O)[O-])c3ccc(O)cc3)C2SC1.[Na+].[Na+] (some centres undefined)	1669	0.0239	1.5	2.3	1770			
COC1(NC(=O)C(C(=O)[O-])c2ccc(O)cc2)C(=O)N2C(C(=O)[O-])=C(CSc3nnnn3C)CCC21.[Na+].[Na+] (centres undefined)	1684.5	0.0694			1757	6.25		3.13
CO[C@@]1(NC(=O)C(C(=O)[O-])c2ccc(O)cc2)C(=O)N2C(C(=O)[O-])=C(CSc3nnnn3C)CSC21.[Na+].[Na+] (some centres undefined)	1682.3	0.0239	0.55	0.37	1767.8	0.78	0.39	
CO[C@@]1(NC(=O)Cc2ccc(O)cc2)C(=O)N2C(C(=O)[O-])=C(CSc3nnnn3C)CSC21.[Na+] (some centres undefined)	1690.6	0.0351	0.5	1.3	1768.1			
Cn1nnnc1SCC1=C(C(=O)[O-])N2C(=O)[C@@H](NC(=O)Cc3ccc(O)cc3)C2OC1.[Na+] (some centres undefined)	1674.5	0.139	0.34	0.31	1778.2			
